Measured values reported in ChEMBL document CHEMBL1136954, “Toward the back-up of boceprevir (SCH 503034): discovery of new extended P4-capped ketoamide inhibitors of hepatitis C virus NS3 serine protease with improved potency and pharmacokinetic profiles” (J Med Chem, 2009).

Columns and labels:
[1] = Inhibition of HCV NS4A-tethered single chain NS3 serine protease by spectrophotometric assay; design: species or system Hepacivirus hominis
How it was run: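 Continuous assay with NS4A-tethered single-chain NS3 serine protease; potency given as Ki*.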

Hepatitis C virus = test: Antiviral activity against Hepatitis C virus genotype 1 infected in human hepatocytes by replicon assay; assay type: functional, Hepacivirus hominis; details: genotype 1, Hepatocyte
How it was run: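 HCV genotype 1 replicon cell assay; EC90 reported, within 3-fold at 95% confidence for a single assay and within 2-fold for multiple assays.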

[2] = AUC (0 to 6 hrs) in rat at 10 mg/kg, po; assay type: ADME, organism-based; design: time < 6 hr, dose 10 mg/kg, route oral; details: plasma
[3] = Cytotoxicity against human hepatocytes assessed as effect on GAPDH RNA level […]; assay type: cell-based, Hepatocyte
How it was run: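 Counter-screen for cellular toxicity measuring GAPDH; CC50 reported.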

[4] = Drug level in rat liver at 10 mg/kg, po after 8 hrs; assay type: ADME, organism-based; design: dose 10 mg/kg, route oral; details: read-out: Drug uptake
How it was run: (§1)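 Rapid rat oral screen, 2 animals, PO vehicle 40% HPBCD; compound concentration measured in liver at 6 h, or at 8 h where footnoted; plasma AUC taken over 0-6 h.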

[5] = AUC in rat at 10 mg/kg, po; assay type: ADME, organism-based; design: dose 10 mg/kg, route oral; details: plasma
How it was run: (§2)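 Rats dosed PO and IV at 10 mpk, 3 animals per route; IV given in 40% HPBCD, PO in 0.4% MC.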

[6] = Drug level in rat liver at 10 mg/kg, po after 6 hrs; assay type: ADME, organism-based; design: dose 10 mg/kg, route oral; details: read-out: Drug uptake; how it was run: as §1
[7] = AUC in cynomolgus monkey at 3 mg/kg, iv; assay type: ADME, organism-based, Macaca fascicularis; design: dose 3 mg/kg, route intravenous; details: plasma
How it was run: (§3)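 Cynomolgus monkey dosed PO and IV at 3 mpk, 3 animals per route; IV vehicle 20% HPBCD, PO vehicle 0.4% MC. AUC in µM·h, t1/2 in h, clearance mL/min/kg, Vd(ss) L/kg, F in %.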

[8] = Half life in cynomolgus monkey at 3 mg/kg, iv; assay type: ADME, organism-based, Macaca fascicularis; design: dose 3 mg/kg, route intravenous; details: in vivo; how it was run: as §3
[9] = Metabolic stability in cynomolgus monkey urine assessed as recovery of radioactivity at 2 mg/kg, po after 24 hrs; assay type: ADME, organism-based, Macaca fascicularis; design: dose 2 mg/kg, route oral; details: in vivo
How it was run: (§4)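 Two cynomolgus monkeys given the 14C-labelled ketoamide orally at 2 mg/kg; radioactivity collected in bile and urine over 0-24 h and expressed as % of oral dose; plasma also sampled.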

[10] = Clearance in cynomolgus monkey at 3 mg/kg, po and at 3 mg/kg, iv; assay type: ADME, organism-based, Macaca fascicularis; details: in vivo; how it was run: as §3
[11] = Oral bioavailability in cynomolgus monkey at 3 mg/kg; assay type: ADME, organism-based, Macaca fascicularis; details: in vivo; how it was run: as §3
[12] = Oral bioavailability in rat at 10 mg/kg; assay type: ADME, organism-based; details: in vivo; how it was run: as §2
[13] = AUC in cynomolgus monkey at 3 mg/kg, po; assay type: ADME, organism-based, Macaca fascicularis; design: dose 3 mg/kg, route oral; details: plasma; how it was run: as §3
[14] = AUC in rat at 10 mg/kg, iv; assay type: ADME, organism-based; design: dose 10 mg/kg, route intravenous; details: plasma
[15] = Metabolic stability in cynomolgus monkey bile assessed as recovery of radioactivity at 2 mg/kg, po after 24 hrs; assay type: ADME, organism-based, Macaca fascicularis; design: dose 2 mg/kg, route oral; details: in vivo; how it was run: as §4
[16] = Volume of distribution at steady state in rat at 10 mg/kg, po and at 10 mg/kg, iv; assay type: ADME, organism-based; details: in vivo, read-out: Vdss; how it was run: as §2
[17] = Clearance in rat at 10 mg/kg, po and at 10 mg/kg, iv; assay type: ADME, organism-based; details: in vivo; how it was run: as §2
[18] = Volume of distribution at steady state in cynomolgus monkey at 3 mg/kg, po and at 3 mg/kg, iv; assay type: ADME, organism-based, Macaca fascicularis; details: in vivo, read-out: Vdss; how it was run: as §3
[19] = Half life in rat at 10 mg/kg, iv; assay type: ADME, organism-based; design: dose 10 mg/kg, route intravenous; details: in vivo; how it was run: as §2

| Ki [1] | AUC(0-t) at 6 h [2] | Compound | EC90 (Hepatitis C virus) | CC50 [3] | other results |
| --- | --- | --- | --- | --- | --- |
| 14 nM | 0.14 µM·h | CC(C)(C)NC(=O)N[C@H](C(=O)N1C[C@H]2[C@@H]([C@H]1C(=O)NC(CC1CCC1)C(=O)C(N)=O)C2(C)C)C(C)(C)C (stereo partly drawn) [BOCEPREVIR] | 350 nM | > 5000 nM | concentration at 8 h [4]: 300 nM |
| 5 nM |  | CC(C)[C@H](NC(=O)N[C@H](C(=O)N1C[C@H]2[C@@H]([C@H]1C(=O)NC(CC1CC1)C(=O)C(N)=O)C2(C)C)C(C)(C)C)C(=O)c1ccccc1 (mixture of isomers) | 80 nM | > 5000 nM | AUC [5]: 0.26 µM·h |
| 9 nM | 0.15 µM·h | CC(C)[C@H](NC(=O)N[C@H](C(=O)N1C[C@H]2[C@@H]([C@H]1C(=O)NC(CC1CC1)C(=O)C(N)=O)C2(C)C)C(C)(C)C)C(=O)c1nccs1 (mixture of isomers) | 90 nM | > 5000 nM |  |
| 7 nM | 0.12 µM·h | CC(C)[C@H](NC(=O)N[C@H](C(=O)N1C[C@H]2[C@@H]([C@H]1C(=O)NC(CC1CC1)C(=O)C(N)=O)C2(C)C)C(C)(C)C)C(=O)C1CC1 (mixture of isomers) | 100 nM | > 5000 nM |  |
| 4 nM | 11 µM·h | C#CCCC(NC(=O)[C@@H]1[C@@H]2[C@H](CN1C(=O)[C@@H](NC(=O)N[C@H](C(=O)C1CC1)C1CCCCC1)C(C)(C)C)C2(C)C)C(=O)C(=O)NC1CC1 (mixture of isomers) | 55 nM | > 5000 nM | concentration at 6 h [6]: 2900 nM |
| 58 nM |  | CC(C)(C)[C@H](NC(=O)NC1(C(=O)OCc2ccccc2)CCCC1)C(=O)N1C[C@H]2[C@@H]([C@H]1C(=O)NC(CC1CC1)C(=O)C(N)=O)C2(C)C (mixture of isomers) | 30 nM | > 5000 nM |  |
| 14 nM |  | CC(=O)[C@@H](NC(=O)N[C@H](C(=O)N1C[C@H]2[C@@H]([C@H]1C(=O)NC(CC1CC1)C(=O)C(N)=O)C2(C)C)C(C)(C)C)C(C)C (mixture of isomers) | 400 nM | > 5000 nM |  |
| 38 nM |  | C=CCNC(=O)C(=O)C(CCCC)NC(=O)[C@@H]1[C@@H]2[C@H](CN1C(=O)[C@@H](NC(=O)N[C@H](C(=O)C1CC1)C1CCCCC1)C(C)(C)C)C2(C)C (mixture of isomers) | 900 nM | > 5000 nM |  |
| 44 nM |  | CC(C)(C)[C@H](NC(=O)NC1(C(=O)NCc2ccccc2)CCCCC1)C(=O)N1C[C@H]2[C@@H]([C@H]1C(=O)NC(CC1CC1)C(=O)C(N)=O)C2(C)C (mixture of isomers) | 5000 nM | > 5000 nM |  |
| 120 nM |  | CC(C)(C)[C@H](NC(=O)NC1(COC(=O)c2ccccc2)CCCCC1)C(=O)N1C[C@H]2[C@@H]([C@H]1C(=O)NC(CC1CC1)C(=O)C(N)=O)C2(C)C (mixture of isomers) | 1000 nM | > 5000 nM |  |
| 8 nM | 1.4 µM·h | CC(C)(C)[C@H](NC(=O)N[C@H](C(=O)C1CC1)C1CCCCC1)C(=O)N1C[C@H]2[C@@H]([C@H]1C(=O)NC(CC1CC1)C(=O)C(N)=O)C2(C)C (mixture of isomers) | 100 nM | > 5000 nM | concentration at 6 h [6]: 2700 nM |
| 7 nM | 1.4 µM·h | CC(C)(C)[C@H](NC(=O)N[C@H](C(=O)c1ccccn1)C1CCCCC1)C(=O)N1C[C@H]2[C@@H]([C@H]1C(=O)NC(CC1CC1)C(=O)C(N)=O)C2(C)C (mixture of isomers) | 90 nM | > 5000 nM | concentration at 6 h [6]: 800 nM |
| 9 nM | 24 µM·h | C#CCCC(NC(=O)[C@@H]1[C@@H]2[C@H](CN1C(=O)[C@@H](NC(=O)N[C@H](C(=O)C1CC1)C1CCCCC1)C(C)(C)C)C2(C)C)C(=O)C(=O)NCC=C (mixture of isomers) | 250 nM | > 5000 nM | concentration at 6 h [6]: 8500 nM |
| 9 nM |  | CC(C)(C)[C@H](NC(=O)N[C@H](C(=O)OCc1ccccc1)C1CCCC1)C(=O)N1C[C@H]2[C@@H]([C@H]1C(=O)NC(CC1CC1)C(=O)C(N)=O)C2(C)C (mixture of isomers) | 25 nM | > 5000 nM |  |
| 13 nM |  | CC(C)[C@H](NC(=O)N[C@H](C(=O)N1C[C@H]2[C@@H]([C@H]1C(=O)NC(CC1CC1)C(=O)C(N)=O)C2(C)C)C(C)(C)C)C(=O)OCc1ccccc1 (mixture of isomers) | 35 nM | > 5000 nM |  |
| 10 nM | 55 µM·h | C=CCNC(=O)C(=O)C(CCC)NC(=O)[C@@H]1[C@@H]2[C@H](CN1C(=O)[C@@H](NC(=O)N[C@H](C(=O)C1CC1)C1CCCCC1)C(C)(C)C)C2(C)C (mixture of isomers) | 500 nM | > 5000 nM |  |
| 6 nM |  | CC(C)[C@H](NC(=O)N[C@H](C(=O)N1C[C@H]2[C@@H]([C@H]1C(=O)NC(CC1CC1)C(=O)C(N)=O)C2(C)C)C(C)(C)C)C(=O)NS(=O)(=O)c1ccccc1 (mixture of isomers) | 5000 nM | > 5000 nM |  |
| 25 nM | 26 µM·h | C=CCNC(=O)C(=O)C(CCC)NC(=O)[C@@H]1[C@@H]2[C@H](CN1C(=O)[C@@H](NC(=O)N[C@H](C(=O)C1CC1)C(C)C)C(C)(C)C)C2(C)C (mixture of isomers) | 600 nM | > 5000 nM |  |
| 67 nM |  | CC(C)(C)[C@H](NC(=O)N[C@H](C(=O)N1C[C@H]2[C@@H]([C@H]1C(=O)NC(CC1CC1)C(=O)C(N)=O)C2(C)C)C(C)(C)C)C(=O)OCc1ccccc1 (mixture of isomers) | 50 nM | > 5000 nM |  |
| 8 nM | 4.8 µM·h | C#CCCC(NC(=O)[C@@H]1[C@@H]2[C@H](CN1C(=O)[C@@H](NC(=O)N[C@H](C(=O)C1CC1)C(C)C)C(C)(C)C)C2(C)C)C(=O)C(=O)NC1CC1 (mixture of isomers) | 70 nM | > 5000 nM | concentration at 6 h [6]: 900 nM |
| 39 nM |  | CC(C)(C)[C@H](NC(=O)NC1(C(=O)OCC2CC2)CCCCC1)C(=O)N1C[C@H]2[C@@H]([C@H]1C(=O)NC(CC1CC1)C(=O)C(N)=O)C2(C)C (mixture of isomers) | 60 nM | > 5000 nM |  |
| 8 nM | 0.42 µM·h | CC(C)[C@H](NC(=O)N[C@H](C(=O)N1C[C@H]2[C@@H]([C@H]1C(=O)NC(CC1CC1)C(=O)C(N)=O)C2(C)C)C(C)(C)C)C(=O)c1ccccn1 (mixture of isomers) | 200 nM | > 5000 nM |  |
| 49 nM |  | CC(C)(C)[C@H](NC(=O)NC1(C(=O)OCc2ccccc2)CCCCC1)C(=O)N1C[C@H]2[C@@H]([C@H]1C(=O)NC(CC1CC1)C(=O)C(N)=O)C2(C)C (mixture of isomers) | 20 nM | > 5000 nM | AUC [7]: 3.4 µM·h; half-life [8]: 3.1 h; Stability [9]: 0.8%; clearance [10]: 43 mL/min/kg; bioavailability [11]: 3%; bioavailability [12]: 0%; AUC [13]: 0.05 µM·h; AUC [14]: 9.3 µM·h; Stability [15]: 4.3%; Vd [16]: 3.5 L/kg; clearance [17]: 28 mL/min/kg; Vd [18]: 1.7 L/kg; half-life [19]: 2.9 h |
| 170 nM |  | CC(C)(C)[C@H](NC(=O)NC1(C(=O)OCc2ccccc2)CC1)C(=O)N1C[C@H]2[C@@H]([C@H]1C(=O)NC(CC1CC1)C(=O)C(N)=O)C2(C)C (mixture of isomers) | 1000 nM | > 5000 nM |  |
